Results published in PubChem BioAssay AID463077 (The Scripps Research Institute Molecular Screening Center, 2010).
Activity calls are given as the source filed them.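 Rule for the calls: active = compounds whose half-inhibition concentration IC50 on CK1 delta kinase is at most 1 µM; inactive = the rest.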

The compounds below were run against Casein kinase I isoform delta (Homo sapiens) (UniProt P48730) (assay: CK1d kinase inhibitors, late-stage follow-up, biochemical, radioactive 33P-ATP, purified kinase, powder samples (AID 463077)). Details: 33P-ATP filter-binding, CK1tide.
Outline: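 Assay system: purified human casein kinase 1 delta (CK1d) enzyme; medium: pH 7.5 HEPES buffer with 1% DMSO; reagent: 20 µM CK1tide with radiolabelled ATP; compound: 10 points, 1:3 steps, from 50 µM; incubation: 120 min reaction, room temperature; detection: 33P incorporation by filter binding; evaluation: IC50 from radioactivity ratio versus concentration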

Chain of Casein kinase I isoform delta (Homo sapiens) (P48730 whole entry, looked up, canonical isoform): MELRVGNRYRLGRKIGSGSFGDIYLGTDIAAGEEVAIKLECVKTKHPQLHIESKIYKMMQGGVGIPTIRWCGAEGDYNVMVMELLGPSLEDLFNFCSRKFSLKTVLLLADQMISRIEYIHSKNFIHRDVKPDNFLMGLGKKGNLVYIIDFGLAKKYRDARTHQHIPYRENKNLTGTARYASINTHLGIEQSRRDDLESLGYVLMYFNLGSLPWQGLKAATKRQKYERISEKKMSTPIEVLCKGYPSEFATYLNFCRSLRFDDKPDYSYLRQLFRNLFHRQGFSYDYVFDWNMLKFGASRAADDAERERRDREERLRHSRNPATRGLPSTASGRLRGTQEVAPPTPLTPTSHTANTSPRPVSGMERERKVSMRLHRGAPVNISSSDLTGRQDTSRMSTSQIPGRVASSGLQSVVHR

| IC50 | SMILES |
| --- | --- |
| inactive | Cc1ccnc(NC(=O)CCCOc2cc(=O)n(C)c3ccccc23)c1 |
| 50 nM | Fc1ccc2nc(CNc3nc(N4CCOCC4)nc4c3ncn4-c3ccsc3)[nH]c2c1 |
| 17 nM | COc1ccc2nc(CNc3nc(N4CCOCC4)nc4c3ncn4-c3ccsc3)[nH]c2c1 |
| 361 nM | CCOC(=O)c1cccc2[nH]c(CNc3nc(N4CCOCC4)nc4c3ncn4-c3ccsc3)nc12 |
| 815 nM | CC(C)n1cnc2c(NCc3nc4c([N+](=O)[O-])cccc4[nH]3)nc(N3CCOCC3)nc21 |
| 49 nM | O=[N+]([O-])c1cccc2[nH]c(CNc3nc(N4CCOCC4)nc4c3ncn4-c3ccsc3)nc12 |
| 21 nM | O=[N+]([O-])c1ccc2nc(CNc3nc(N4CCOCC4)nc4c3ncn4-c3ccsc3)[nH]c2c1 |
| 13 nM | FC(F)(F)c1ccc2nc(CNc3nc(N4CCOCC4)nc4c3ncn4-c3ccsc3)[nH]c2c1 |
| 161 nM | c1ccc2[nH]c(CNc3nc(N4CCOCC4)nc4c3ncn4-c3ccsc3)nc2c1 |
| 105 nM | Clc1ccc2nc(CNc3nc(N4CCOCC4)nc4c3ncn4-c3ccsc3)[nH]c2c1 |
| 128 nM | FC(F)(F)c1cccc2[nH]c(CNc3nc(N4CCOCC4)nc4c3ncn4-c3ccsc3)nc12 |
| 129 nM | c1ccc2cc3[nH]c(CNc4nc(N5CCOCC5)nc5c4ncn5-c4ccsc4)nc3cc2c1 |
| 11 nM | N#Cc1ccc2nc(CNc3nc(N4CCOCC4)nc4c3ncn4-c3ccsc3)[nH]c2c1 |
